Results of several laboratories.
Lines come from different studies, so protocols differ.
Target: Insulin receptor-related protein (INSRR, Homo sapiens, UniProt P14616)

COc1cc(-c2cn(C3CCc4c(F)cccc4N(CC(F)(F)F)C3=O)nn2)ccc1-n1cnc(C)c1 (stereo not shown) — remaining binding (cell-free assay, competition with immobilised ligand; 1 µM): 100%
Nc1ncnc2occ(-c3ccc(NC(=O)Nc4cc(C(F)(F)F)ccc4F)cc3)c12 — remaining signal (cell-free assay; 20 µM): 0.85%
N#CCCc1ccc2c(c1)-c1[nH]c3ccc([N+](=O)[O-])cc3c1CC(=O)N2 — remaining signal (cell-free assay; 0.5 µM): 99.2%
CCS(=O)(=O)c1cc2cc(C[C@@](O)(CC(C)(C)c3ccc(F)cc3C(N)=O)C(F)(F)F)[nH]c2cn1 — remaining binding (cell-free assay, competition with immobilised ligand; 1 µM): 64%
Nc1nc(NC2CCCCC2)sc1C(=O)c1ccccc1 — remaining activity (enzyme activity, inhibitor; 10 µM): 25%
CN(C)c1ncnc(-c2ccc3nc(Nc4cc(CN5CCN(C(=O)CC(F)(F)F)CC5)ccn4)[nH]c3c2)c1Cl — remaining binding (cell-free assay, competition with immobilised ligand; 1 µM): 95%
CC(C)(O)[C@H]1CC[C@H](Nc2ccc3ncc(-c4cccc(C(F)(F)F)c4)n3n2)CC1 — remaining activity (enzyme activity, inhibitor; 1 µM): 77%
Cc1cnc(NC2CCOCC2)nc1-n1cnc(C(=O)NC(CN)c2cc(F)cc(Cl)c2)c1 (stereo not shown) — remaining activity (enzyme activity, inhibitor, radiometric; 1 µM): 70%
CN1CC(Oc2cnc(C#N)cc2-c2ccn3nc(NC(=O)C4CC4)cc3c2)C1 — inhibition (enzyme activity, inhibitor; 1 µM): -4%
COc1cc2ncnc(Nc3ccc(Oc4ccccc4)c(C)c3C)c2cc1OC — inhibition (enzyme activity, inhibitor; 1 µM): 2%
O=C1NC(=O)c2cc(Nc3ccc(F)cc3)c(Nc3ccc(F)cc3)cc21 — remaining signal (cell-free assay; 0.5 µM): 111%
COc1cc2nccc(Oc3ccc(NC(=O)c4c5n(n(-c6ccc(F)cc6)c4=O)CCCC5)cc3)c2cc1OC — inhibition (enzyme activity, inhibitor; 0.1 µM): 5%
CCN(CC)CCNC(=O)c1c(C)[nH]c(/C=C2\C(=O)Nc3ccc(F)cc32)c1C — inhibition (enzyme activity, inhibitor; 10 µM): 78%
O=C(Nc1cnn(-c2csc(C(=O)NC3COC3)c2)c1)Nc1ccccc1Cl — remaining activity (enzyme activity, inhibitor; 5 µM): 96%
Oc1cccc(-c2nc(N3CCOCC3)c3oc4ncccc4c3n2)c1 — remaining activity (enzyme activity, inhibitor; 10 µM): 89%
Cc1ccc(C(=O)NCc2ccsc2)cc1C#Cc1cn(C(C)C)c2ncnc(N)c12 — activity vs control (enzyme activity, inhibitor; 1 µM): 105%
COc1cc(Cl)c(C(=O)N[C@@H](CN[C@H]2CC[C@@H](N)CC2)Cc2ccc(C#N)cc2)cc1-c1ccc(CN[C@H](C)c2ccc(C)cc2)o1 — remaining activity (enzyme activity, inhibitor; 1 µM): 98%
CC/C(=N\NC(=O)NCc1cccc(O)c1)c1ccc(O)c(C)c1O — inhibition (enzyme activity, inhibitor; 0.1 µM): 1.7%
O=C(N[C@H]1CCCCC/C=C\C2C[C@@]2(C(=O)O)NC(=O)[C@@H]2C[C@@H](Oc3ccncc3)CN2C1=O)OC1CCCC1 (stereo partly shown) — remaining binding (binding, competition with immobilised ligand; 1 µM): 100%
COc1cc(Nc2cnc(C#N)c(O[C@H](C)CN(C)C)n2)ncc1-c1cnn(C)c1 — remaining activity (enzyme activity, inhibitor, radiometric; 1 µM): 103%
CN([C@@H]1CCc2c(CC(=O)O)c3cc(S(C)(=O)=O)ccc3n2C1)S(=O)(=O)c1ccc(F)cc1 — remaining binding (cell-free assay, competition with immobilised ligand; 1 µM): 100%
CC(C)(C)c1nc(-c2cccc(NS(=O)(=O)c3c(F)cccc3F)c2F)c(-c2ccnc(N)n2)s1 — remaining activity (enzyme activity, inhibitor, radiometric; 1 µM): 103%
Cc1cc(NC(=O)c2cccc(S(F)(F)(F)(F)F)c2)cc(-n2ccn3nc(-c4cccnc4)cc23)c1 — remaining binding (cell-free assay, competition with immobilised ligand; 1 µM): 100%
Cc1ccc(Nc2nccc(N(C)c3ccc4c(C)n(C)nc4c3)n2)cc1S(N)(=O)=O — inhibition (enzyme activity, inhibitor; 10 µM): 41%
O=C(Nc1cccnn1)N1CCC(=Cc2cccc(Oc3ccc(C(F)(F)F)cn3)c2)CC1 — remaining binding (cell-free assay, competition with immobilised ligand; 1 µM): 100%
Cc1ccc(NC(=O)c2ccc(C)c(C(F)(F)F)c2)cc1C#Cc1nn(C2CCC(O)CC2)c2ncnc(N)c12 (stereo not shown) — remaining signal (cell-free assay; 10 µM): 107%
Cc1nc(Cc2cccc(C(F)(F)F)c2)sc1-c1ccc(C(N)=O)nc1 — remaining binding (cell-free assay, competition with immobilised ligand; 1 µM): 100%
CNC(=O)c1cc(Oc2ccc(NC(=O)Nc3ccc(Cl)c(C(F)(F)F)c3)cc2)ccn1 — inhibition (enzyme activity, inhibitor; 0.3 µM): -25%
